Our source for the IC50 values is BindingDB's records for doi:10.1016/j.bmcl.2009.10.078 (Niddk, 2009).

Molecules are shown by their SMILES.

The experiment deals with T1, Protein Tat (Human immunodeficiency virus type 1 group M subtype B (isolate HXB2), UniProt P04608).
T1 sequence (P04608 whole entry): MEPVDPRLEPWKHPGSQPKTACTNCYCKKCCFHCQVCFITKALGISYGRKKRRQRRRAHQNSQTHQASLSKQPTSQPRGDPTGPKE
Description: Inhibition of HIV1 TAT transfected to human HeLa cells assessed as decrease in luminescence after 48 hrs by duel luciferase reporter gene assay. A digest of the protocol: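 HeLa cells stably carrying HIV-1 Tat and firefly luciferase on one bicistronic mRNA plus an HIV-1 LTR-renilla luciferase reporter. IC50 taken from dose-dependent fall in renilla luminescence (Tat-TAR function); firefly signal monitors Tat expression/cytotoxicity.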
In the case of `C[C@@H](CN[C@H](CN[C@H](CN[C@H](CNCCC(N)=O)Cc1ccc(O)cc1)Cc1ccc(O)cc1)Cc1ccc(O)cc1)NC[C@H](Cc1ccc(O)cc1)NC[C@H](Cc1ccc(O)cc1)NC[C@H](Cc1ccc(O)cc1)NC[C@@H](N)Cc1ccc(O)cc1`, the IC50 turned out to be 0.9 µM. As to `NCCCC[C@@H](CN[C@H](CNCCC(N)=O)Cc1ccc(O)cc1)NC[C@H](Cc1ccc(O)cc1)NC[C@H](CCCCN)NC[C@H](Cc1c[nH]c2ccccc12)NC[C@@H](N)Cc1ccc(O)cc1`, the IC50 was 10 µM. For `NCCCC[C@@H](CN[C@H](CNCCC(N)=O)Cc1ccc(O)cc1)NC[C@H](Cc1ccc(O)cc1)NC[C@H](CCCCN)NC[C@H](Cc1ccc(O)cc1)NC[C@@H](N)Cc1ccc(O)cc1`, the IC50 is 35 µM. Consider `NC(=O)CCNC[C@H](Cc1ccc(O)cc1)NC[C@H](Cc1ccc(O)cc1)NC[C@@H](N)Cc1ccc(O)cc1`, for which the IC50 was found to be 19 µM. For the compound `NCCCC[C@@H](CN[C@H](CN[C@H](CN[C@H](CNCCC(N)=O)Cc1ccc(O)cc1)Cc1ccc(O)cc1)Cc1ccc(O)cc1)NC[C@H](Cc1ccc(O)cc1)NC[C@@H](N)Cc1ccc(O)cc1`, the IC50 was found to be 12 µM. To `C[C@@H](CN[C@H](CN[C@H](CN[C@H](CNCCC(N)=O)Cc1ccc(O)cc1)Cc1ccc(O)cc1)Cc1ccc(O)cc1)NC[C@H](Cc1ccc(O)cc1)NC[C@@H](N)Cc1ccc(O)cc1` belongs 6 µM. With `NC(=O)CCNC[C@H](Cc1ccc(O)cc1)NC[C@H](Cc1ccc(O)cc1)NC[C@H](Cc1ccc(O)cc1)NC[C@H](Cc1ccc(O)cc1)NC[C@@H](N)Cc1ccc(O)cc1`, the IC50 was determined as 30 µM.
